Screening results from PubChem.
Ecoli WT expand – growth inhibitors of wild-type E. coli, primary screen, strain BW25113, expanded library, OD600; OD600 absorbance; growth inhibition, % at 100 µM; 98,000 tested, 0.15% active; AID 710, 2007;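 active = growth inhibition above about 50% at one test dose, limit read from the data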;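 note: growth measured after 20 h incubation at 37 °C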
Cdc25B block – inhibitors of Cdc25B phosphatase catalytic domain, primary screen, biochemical, OMFP fluorescence; M-phase inducer phosphatase 2 (Homo sapiens), P30305; recombinant Cdc25B, OMFP fluorescence Ex485/Em525; inhibition, %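 (compounds tested at 10 µM final in the well)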; 65,000 tested, 0.1% active; AID 368, 2006; in the data active = inhibition above about 50%
Ecoli tolC – growth inhibitors of E. coli tolC mutant, primary screen, strain BW25113 ΔtolC::kan, 384-well; OD615; growth inhibition, % at 10 µM (by protocol); 65,000 tested, 2.2% active;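 active = growth inhibition at or above a cutoff equal to the mean over every tested compound plus 3 SD, cut at about 60% in these data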;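 note: growth measured after 20 h incubation at 37 °C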
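Doses: one dose of 10 µM final / Material: E. coli BW25113 ΔtolC::kan, tolC deletion mutant strain / Buffer or medium: LB with kanamycin 50 µg/mL / Evaluation: percent growth inhibition / Detection: optical density read at 615 nm / Incubation: 37 °C, 20 h exposure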
DUSP1 inh – MKP-1 phosphatase inhibitors, primary screen, biochemical, in vitro. Dual specificity protein phosphatase 1 (Homo sapiens), P28562. recombinant MKP-1, OMFP hydrolysis fluorescence. inhibition, %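 (compounds tested at a single concentration somewhere between 10 and 100 µM)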. 65,000 tested, 0.15% active. AID 374, 2006;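 active = inhibition above about 50%, limit read from the data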
Target sequence (P28562 whole entry, looked up): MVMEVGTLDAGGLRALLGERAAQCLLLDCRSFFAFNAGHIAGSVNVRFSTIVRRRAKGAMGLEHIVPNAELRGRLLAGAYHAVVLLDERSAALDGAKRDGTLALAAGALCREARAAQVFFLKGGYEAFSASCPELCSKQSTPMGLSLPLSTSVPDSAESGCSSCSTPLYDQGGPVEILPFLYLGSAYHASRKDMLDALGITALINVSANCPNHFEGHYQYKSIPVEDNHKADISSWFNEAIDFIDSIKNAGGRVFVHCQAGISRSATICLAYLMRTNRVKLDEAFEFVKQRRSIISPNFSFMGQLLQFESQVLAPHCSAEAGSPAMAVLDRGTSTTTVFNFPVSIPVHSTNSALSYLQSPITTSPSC
MMP-13 inhibitor – human MMP13 inhibitors, primary screen, biochemical, FRET peptide cleavage; MMP-13 fTHP FRET cleavage, Mca fluorescence; 65,000 tested, 0.07% active; inhibition, % at 4 µM; Collagenase 3 (Homo sapiens), P45452; AID 570, 2006;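 active = inhibition above the mean of compound-free control plate wells plus 3 SD, cut at about 14% in these data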
HePTP inhibitor – inhibitors of human HePTP phosphatase, primary screen, biochemical, absorbance, leukemia target | recombinant HePTP phosphatase activity, OD absorbance | inhibition, % at 20 µM | 110,000 tested, 0.64% active | AID 521, 2006; in the data active = inhibition above about 50%
Of the large screens only hits and unclear results are named; the others gave an inactive call. The sample as a whole holds a higher share of hits than the screen did.

O=C(Nc1nnc(-c2cccs2)o1)c1cccc(C(F)(F)F)c1	Ecoli WT expand 57, Ecoli tolC 100
O=C(/C=C/c1ccco1)Nc1ccc(O)cc1C(=O)O	HePTP inhibitor 98 (no result: Ecoli WT expand, Cdc25B block, Ecoli tolC, DUSP1 inh, MMP-13 inhibitor)
Cc1[nH]c2c(ccc3ccccc32)c(=O)c1CN1CCOCC1	none (no result: Ecoli WT expand, Cdc25B block, Ecoli tolC, DUSP1 inh, MMP-13 inhibitor)
O=C1NN(c2ccccc2)C(=O)/C1=C/c1cccn1-c1ccc([N+](=O)[O-])cc1	HePTP inhibitor 103 (no result: Ecoli WT expand, Cdc25B block, Ecoli tolC, DUSP1 inh, MMP-13 inhibitor)
Cc1ccc(C)n1-c1ccc(OCC(=O)O)cc1	HePTP inhibitor 104 (no result: Ecoli WT expand, Cdc25B block, Ecoli tolC, DUSP1 inh, MMP-13 inhibitor)
COc1ccc(/C=C/C(=O)Nc2ccc3nn(-c4ccc(F)cc4)nc3c2)cc1	HePTP inhibitor 57 (no result: Ecoli WT expand, Cdc25B block, Ecoli tolC, DUSP1 inh, MMP-13 inhibitor)
Cn1c(=O)c(C(=S)NC(=O)C2CC2)c(N)n(Cc2ccccc2)c1=O	Ecoli tolC 86
CC1Cc2ccccc2N1C(=O)Cn1c(=O)oc2cc(S(=O)(=O)NC3CCCC3)ccc21 (centres undefined)	Ecoli tolC 74
O=S(=O)(NC1CCCC1)c1ccc(S(=O)(=O)N(Cc2cccs2)CC2CCCO2)cc1 (centres undefined)	Ecoli tolC 64
CC1CC(C)CN(S(=O)(=O)c2ccc(C(=O)Nc3nnc(-c4cccs4)o3)cc2)C1 (centres undefined)	Ecoli tolC 99
CCC(=O)OCC(=O)c1c(N)n(Cc2ccccc2)c(=O)n(C)c1=O	none
CC1(C)C(=O)OC(c2cc(Br)ccc2O)C(C)(C)C1=O (centres undefined)	Ecoli tolC 63 (no result: Ecoli WT expand)
Cn1cc(C(=O)NC2CCCCC2)c(=O)c2cc(S(=O)(=O)N3CCCC3)ccc21	none
CC1(C)CC(NC(=O)c2cccc(Cl)c2)CC(C)(C)N1	HePTP inhibitor 102 (no result: Ecoli WT expand, Cdc25B block, Ecoli tolC, DUSP1 inh, MMP-13 inhibitor)
COC(=O)c1[nH]c2ccc(Cl)cc2c1NC(=O)C1CC1	Cdc25B block 84
CCOc1ccc(S(=O)(=O)Nc2ccccc2C(=O)NCc2ccco2)cc1	none
COc1ccc(/C=N\OCC(=O)Nc2oc(-c3ccccc3)c(-c3ccccc3)c2C#N)cc1OC	none (no result: Ecoli WT expand, Cdc25B block, Ecoli tolC, DUSP1 inh, MMP-13 inhibitor)
CC1CC(C)CN(S(=O)(=O)c2ccc(C(=O)Nc3sccc3C(N)=O)cc2)C1 (centres undefined)	none (no result: Cdc25B block, Ecoli tolC, DUSP1 inh, MMP-13 inhibitor, HePTP inhibitor)
O=C(OCc1nnc(-c2ccccc2)o1)c1cn(-c2ccccc2)nc1-c1ccccc1	none
Cc1cccc(C(=O)NC2CC(C)(C)NC(C)(C)C2)c1	none
CC(C)(C)C(=O)Nc1ccc(C(=O)Nc2cccc(O)c2)cc1	none (no result: Ecoli WT expand, Cdc25B block, Ecoli tolC, DUSP1 inh, MMP-13 inhibitor)
O=[N+]([O-])c1cccc(S(=O)(=O)NCc2ccncc2)c1	HePTP inhibitor 103 (no result: Ecoli WT expand, Cdc25B block, Ecoli tolC, DUSP1 inh, MMP-13 inhibitor)
O=C1N=c2ccccc2=C1c1[nH]c(=S)[nH]c1O	none (no result: Ecoli WT expand, Cdc25B block, Ecoli tolC, DUSP1 inh, MMP-13 inhibitor)
O=C(Nc1ccc2nn(-c3ccc(F)cc3)nc2c1)c1cccc(Br)c1	HePTP inhibitor 57 (no result: Ecoli WT expand, Cdc25B block, Ecoli tolC, DUSP1 inh, MMP-13 inhibitor)
O=C(Nc1ccc(Cl)c(Cl)c1)N1CCSC1c1ccco1 (centres undefined)	Ecoli tolC 100
CC1CCN(S(=O)(=O)c2ccc(NC(=O)Cn3nnc(-c4ccccc4)n3)cc2)CC1	none
C=CCn1c(Cc2ccccc2)nnc1SCC(O)Cn1c2ccccc2c2ccccc21 (centres undefined)	none (no result: Ecoli WT expand, Cdc25B block, Ecoli tolC, DUSP1 inh, MMP-13 inhibitor)
O=C(/C=C/c1cccc([N+](=O)[O-])c1)Nc1ccc2nn(-c3ccccc3)nc2c1	HePTP inhibitor 102 (no result: Ecoli WT expand, Cdc25B block, Ecoli tolC, DUSP1 inh, MMP-13 inhibitor)
COc1cccc(/C=C2/SC(=S)N(CCC(=O)Nc3nnc(C)s3)C2=O)c1	none (no result: Ecoli WT expand, Cdc25B block, Ecoli tolC, DUSP1 inh, MMP-13 inhibitor)
O=[N+]([O-])c1cccc(CN2CCN(S(=O)(=O)c3ccc(Cl)cc3)CC2)c1	HePTP inhibitor 102 (no result: Ecoli WT expand, Cdc25B block, Ecoli tolC, DUSP1 inh, MMP-13 inhibitor)
O=C(Nc1ccccc1O)c1cccnc1	none (no result: Ecoli WT expand, Cdc25B block, Ecoli tolC, DUSP1 inh, MMP-13 inhibitor)
C=CCn1c(SCC(O)Cn2c3ccccc3c3ccccc32)nnc1-c1ccco1 (centres undefined)	Ecoli tolC 81
COC(=O)CSc1nc2sc3c(c2c(=O)n1-c1ccc(OC)cc1)CCN(Cc1ccccc1)C3	none (no result: Ecoli WT expand, Cdc25B block, Ecoli tolC, DUSP1 inh, MMP-13 inhibitor)
COC(=O)c1[nH]c2ccc(Cl)cc2c1NC(=O)Oc1ccccc1	none (no result: Cdc25B block, Ecoli tolC, DUSP1 inh, MMP-13 inhibitor, HePTP inhibitor)
CCC1CCCCN1S(=O)(=O)c1ccc(C(=O)Nc2nnc(-c3cccs3)o2)cc1 (centres undefined)	Ecoli tolC 99
CC1CCCN(S(=O)(=O)c2ccc(C(=O)Nc3nnc(-c4ccccc4Cl)o3)cc2)C1 (centres undefined)	Ecoli tolC 100
CC1(C)CC(=O)C(C(C2=C(O)CC(C)(C)CC2=O)c2ccc(Cl)cc2Cl)C(=O)C1 (centres undefined)	none (no result: Ecoli WT expand, Cdc25B block, Ecoli tolC, DUSP1 inh, MMP-13 inhibitor)
COCCn1nnnc1C(C(C)C)N(Cc1ccccc1)Cc1cc2cc(OC)ccc2[nH]c1=O (centres undefined)	Ecoli tolC 76
COc1ccc(S(=O)(=O)Nc2ccccc2C(=O)NCc2ccco2)cc1Br	Ecoli tolC 83
CCOC(=O)c1sc2nc(CC(=O)OC)nc(NCc3ccc(F)cc3)c2c1C	none (no result: Cdc25B block, Ecoli tolC, DUSP1 inh, MMP-13 inhibitor, HePTP inhibitor)
